Results as given in article PMC5962930 (ACS Chemical Biology, 2018).

What was measured:
apALNR = molecular target: T1, apALNR (Aplysia californica, UniProt A0ABM0K1K5); format: cell-based
T1 sequence (A0ABM0K1K5 1-578): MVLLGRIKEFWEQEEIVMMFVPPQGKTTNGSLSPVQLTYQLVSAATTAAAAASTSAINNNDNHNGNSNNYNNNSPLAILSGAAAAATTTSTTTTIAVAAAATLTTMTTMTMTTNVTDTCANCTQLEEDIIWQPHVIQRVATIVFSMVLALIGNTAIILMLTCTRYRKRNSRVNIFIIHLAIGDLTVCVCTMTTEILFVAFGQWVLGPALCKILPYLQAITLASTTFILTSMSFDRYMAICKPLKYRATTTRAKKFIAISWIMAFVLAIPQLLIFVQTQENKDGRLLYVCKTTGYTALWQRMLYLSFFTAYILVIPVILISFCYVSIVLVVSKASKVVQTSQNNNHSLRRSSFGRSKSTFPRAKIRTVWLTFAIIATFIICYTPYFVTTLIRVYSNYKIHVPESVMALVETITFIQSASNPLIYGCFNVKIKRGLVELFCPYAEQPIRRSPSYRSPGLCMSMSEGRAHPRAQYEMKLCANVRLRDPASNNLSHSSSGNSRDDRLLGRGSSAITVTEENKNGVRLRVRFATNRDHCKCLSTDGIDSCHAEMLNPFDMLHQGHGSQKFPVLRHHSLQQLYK

Aplysia feeding network = assay: Feeding network; format: cell-based; details: intact buccal and cerebral ganglia; peptide perfusion vs control
How it was run: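 Intact buccal plus cerebral ganglia were recorded intra- and extracellularly during peptide perfusion. A peptide scored active when perfusion gave statistically higher circuit activity than control without peptide. Means were compared by repeated-measures one-way ANOVA, assuming sphericity, with Bonferroni post test.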

## H-SYADSKDEESNAALSDFAED-OH
apALNR
  EC50: > 50 µM
Aplysia feeding network
  feeding network (electrophys.): not active
